HSF1 inhib: HSF1 inhibition; NIH3T3-HGL HSE-luciferase, MG132-induced, luminescence 8 h; active compounds read low; activity change, negative = inhibition, % at 7.5 µM (by protocol); 0.77% of 300,000 active; AID 2098;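 active means more than half of replicate wells show activity change below -50%, luminescence cut by over half; inconclusive means some wells, but at most half, below -50%; inactive means no replicate well below -50%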;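 further: luciferase reports HSF-1 transcriptional activity via heat shock element; 0% = median of DMSO wells and -100% = zero luminescence signal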
Hep lipid drop: modulators of hepatic lipid droplet formation; 0.4% of 240,000 active; AID 1656; inhibition, % at 6.5 µM; AML12 mouse hepatocytes, oleate lipid droplets, BODIPY imaging;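 active means lipid droplet intensity inhibited by at least 50%, with more than 500 cells counted; inconclusive means wells with under 300 cells, treated as cytotoxic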
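System: AML12 hepatocytes (mouse). Probe or stimulus: oleic acid at 100 µM to induce lipid droplet formation. Times: overnight treatment with compound plus oleate. Detection: Image-based BODIPY and DAPI two-channel analysis. Evaluation: percent inhibition of filter-corrected integrated lipid droplet intensity per well.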
CHT inh: inhibitors of human choline transporter CHT | Q9GZV3 | CHT-expressing cells, membrane potential dye, choline response; active compounds read low | B-score at 10 µM | 0.86% of 310,000 active | AID 488975;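 active means B-score over 3 SD under the library average, and starting fluorescence ratio not unusually high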;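 further: choline stimulus applied at its EC90 after an EC20 pre-addition; B-score computed on integrated fluorescence ratio after choline addition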
Target sequence (Q9GZV3 whole entry, looked up): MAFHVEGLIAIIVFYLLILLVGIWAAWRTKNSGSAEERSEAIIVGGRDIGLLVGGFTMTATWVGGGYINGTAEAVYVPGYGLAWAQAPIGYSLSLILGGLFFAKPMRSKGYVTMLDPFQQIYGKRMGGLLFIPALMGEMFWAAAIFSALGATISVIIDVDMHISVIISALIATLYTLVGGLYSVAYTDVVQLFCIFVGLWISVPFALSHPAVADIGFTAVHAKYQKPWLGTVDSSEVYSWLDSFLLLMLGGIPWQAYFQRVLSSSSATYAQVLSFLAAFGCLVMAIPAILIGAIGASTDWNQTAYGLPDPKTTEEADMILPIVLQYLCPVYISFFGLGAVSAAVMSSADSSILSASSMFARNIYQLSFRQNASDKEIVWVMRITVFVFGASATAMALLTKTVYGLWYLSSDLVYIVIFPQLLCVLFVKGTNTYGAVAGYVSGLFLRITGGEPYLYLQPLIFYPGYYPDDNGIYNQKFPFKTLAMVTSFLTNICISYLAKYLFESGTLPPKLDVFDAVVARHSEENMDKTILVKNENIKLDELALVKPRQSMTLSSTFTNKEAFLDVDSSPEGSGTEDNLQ
CHT PAM: allosterically activates the human high affinity choline transporter. Q9GZV3. CHT-expressing cells, membrane potential dye, choline EC20; active compounds read high; LV-AA mutant CHT in HEK293 cells. B-score at 10 µM. 0.49% of 310,000 active. AID 488977;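 active means initial fluorescence not abnormally high and integrated response B-score, plate-corrected, over 3 SD above library mean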
HSF-1 act: increases HSF-1 driven luciferase reporter signal. NIH3T3-HGL HSF-1 luciferase reporter, MG132, 8 h; 100% = twice DMSO control signal. activation, % at 9 µM. 1.7% of 300,000 active;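 active means mean replicate activation of at least 50% with a set share of replicates each reaching 50%; inconclusive means only one of those two conditions met; inactive means mean below 50% and too few replicates reaching it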;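 further: 0% = median of the neutral control wells and 100% = twice that signal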
PHOSPHO1 block: PHOSPHO1 (human) inhibition | recombinant PHOSPHO1, absorbance phosphatase assay | inhibition, % at 13.3 µM | 1.1% of 290,000 active | AID 1565; in the data active means inhibition above about 60%
* = called active by the depositor; i = inactive; ? = inconclusive; . = no result given. Shown are actives, neighbours in structure and some others; about 4.9% of the full set was active somewhere.

SMILES	HSF1 inhib	Hep lipid drop	CHT inh	CHT PAM	HSF-1 act	PHOSPHO1 block
Cc1cc(=S)[nH]c2c(C)cccc12	-10	-3	i	i	1	98*
COc1cc2sc3ccc(C#CC4(O)CCCCC4)cc3c(=O)c2cc1OC	-59*	.	i	i	-59	.
c1csc(-c2nn3c(Cn4cnc5ccccc54)nnc3s2)c1	5	8	i	i	20	83*
CC(C)CC(=O)NNC(=O)c1ccc(Cl)cc1	-4	0	i	i	1	37
CC(=O)N(CCCN1CCOCC1)Cc1ccncc1	-8	-2	i	i	-11	15
O=C1C(NS(=O)(=O)c2ccc(Br)cc2)=C(N2CCCCC2)C(=O)c2ccccc21	8	19	i	i	-3	51
O=C(CCSc1ccc(Cl)cc1)N1CCCCCC1	75	.	i	i	107*	22
C=CCNC(=O)c1ccc2nc(Cc3ccc(OC)cc3)oc2c1	63	.	i	i	78*	.
OC12CCCCC1C(c1ccc3c(c1)OCO3)N(Cc1ccccc1F)CC2 (configuration not stated)	28	.	i	i	57*	1
O=C(Nc1nccs1)c1ccc(COc2ccccc2Br)o1	35	6	i	i	43	-3
COc1ccc(/C=C2\CC/C(=C\c3ccc(OC)c(OC)c3)C2=O)cc1OC	29	26	i	i	63*	-5
Fc1ccccc1Cn1nnc(-c2ccc3c(c2)OCO3)n1	52	5	i	i	83*	11
CN(C)/C=N/c1cnc(C(=O)c2ccc(Cl)cc2)n1C	30	.	i	i	62*	-6
Cc1ccc(C(=O)C(C)OC(=O)c2ccccc2[N+](=O)[O-])cc1 (configuration not stated)	51	12	i	i	87*	-9
C=CCNc1sc(C(=O)c2ccccc2)c(N)c1-c1nc2ccccc2s1	11	.	i	i	46	98*
Cc1ccc2oc(=O)n(Cc3ccc(OC(C)C)cc3)c2c1	3	.	i	i	13	29
O=C1NC(=O)C2(CCc3ccccc32)N1 (configuration not stated)	-77*	.	i	i	-82	18
COc1ccc(CCN2C(=O)c3cccc4cccc(c34)C2=O)cc1OC	-3	.	i	i	-8	0
CCNC(=O)N1CCC(c2nc3ccccc3s2)CC1	-3	-1	i	i	-2	24
Cn1c(O)c(N=NC(=O)C2COc3ccccc3O2)c2ccccc21 (configuration not stated)	23	-3	i	i	29	11
CC1Oc2ccccc2N(CC(=O)NC2CC2)C1=O (configuration not stated)	-4	-6	i	i	-5	24
O=C(c1ccccc1)N1CCN(c2ncnc3c2cnn3-c2ccccc2)CC1	3	.	i	i	-10	53
COc1ccc(C(=O)/C=C/Sc2nc3ccccc3o2)cc1	73	-11	i	i	93*	16
O=C(C1CCCN(S(=O)(=O)Cc2ccccc2)C1)N1CCc2ccccc21 (configuration not stated)	-58*	7	i	i	-69	19
C=CCn1c(-c2cccc3ccccc23)n[nH]c1=S	-73*	3	i	i	-79	95*
SMILES	HSF1 inhib	Hep lipid drop	CHT inh	CHT PAM	HSF-1 act	PHOSPHO1 block
O=C(O)CCSc1nnc(-c2ccc3c(c2)OCO3)o1	-52*	.	i	i	-60	14
COc1cc(/C=C2\SC(=S)N(NC(=O)c3ccc(O)c(OC)c3)C2=O)ccc1O	7	12	i	i	-2	29
CC(C)(C)c1nn2cnnc2n(/N=C/c2ccccc2)c1=O	-4	7	i	i	-2	0
O=c1ccc(-c2ccc([N+](=O)[O-])cc2)nn1-c1ccccc1	-2	0	i	i	-6	-2
CC(C)OC(=O)/C(=C\c1ccccc1)NC(=O)c1ccccc1	1	-26	i	i	5	13
O=Cc1cccc(OC(=O)c2ccc(Cl)cc2Cl)c1	27	13	i	i	64*	0
CN(C)C(=O)C[n+]1cccc(/C=N/O)c1	-2	18	i	i	11	-35
CC1(C)Cc2c(cnn2-c2ccc(F)cc2)C(NC(=O)c2ccc(=O)oc2)C1 (configuration not stated)	6	9	i	i	-4	61*
Cc1ccc(S(=O)(=O)C(C#N)c2nc3ccccc3nc2N2CCN(C)CC2)cc1 (configuration not stated)	-2	2	i	i	5	-17
CCS(=O)(=O)N1CCc2nc(-c3ccccc3)sc2C1	31	8	i	i	63*	33
COC(=O)c1c(-c2c(Cl)cccc2Cl)noc1NC(=O)N(C)C	-8	-10	i	i	-17	43
S=C(Cc1cccnc1)N1CCOCC1	2	-4	i	i	-7	60*
Cc1ccc(S(=O)(=O)c2c(C)cc(C)nc2N2CCCCC2)cc1	23	-5	.	.	58*	16
Cc1c(-c2nc(-c3ccc(C(C)(C)C)cc3)no2)n(C)oc1=O	-74*	24	i	i	-78	3
Cc1ccc(NC(=O)c2ccc(OC(=O)COc3ccc(Cl)cc3C)cc2)cc1	31	-1	i	i	59*	-59
CC(C)Nc1nnc(Sc2ccc(Cl)cc2[N+](=O)[O-])s1	-50*	-14	i	i	-60	-17
C(=N\Nc1nc(Nc2ccccc2)nc(N2CCOCC2)n1)/c1c[nH]c2ccccc12	-3	.	i	i	-1	33
CC(C)(C)C(CN1CCCC1)OC(=O)c1ccccc1 (configuration not stated)	-80*	-4	i	i	-84	36
Cc1nnc(NC(=O)c2c(-c3ccccc3Cl)noc2C)s1	1	-6	i	i	23	60*
CCCn1c(SCc2nc3sc(C)c(C)c3c(=O)[nH]2)nc2ccccc2c1=O	61	.	i	i	114*	69*
CC(=O)c1ccc(NC(=O)C[n+]2ccccc2)cc1	-7	-1	i	i	-3	.
CN1CCN(C(=O)c2cnn(-c3ccccc3)c2NC(=O)c2ccccc2Cl)CC1	-5	-20	i	i	1	37
N#CCC(CNc1ncc(C(F)(F)F)cc1Cl)OC(=O)c1ccc(Cl)cc1Cl (configuration not stated)	44	4	i	i	79*	3
Cc1cccc(NC(=S)NNC(=S)NCc2ccccc2)c1	14	12	i	i	22	78*
COc1ccc(CC(=O)Nc2cccc(-c3csc(C)n3)c2)cc1	-2	14	i	i	18	12
